Test results as given in ChEMBL document CHEMBL1158564, “Synthesis and biological evaluation of 1,4-diazepane derivatives as T-type calcium channel blockers” (Bioorg Med Chem Lett, 2010).

Tests used:
[1] = molecular target: T1, Voltage-dependent T-type calcium channel subunit alpha-1G (Homo sapiens, UniProt O43497); assay: Inhibition of T-type calcium channel alpha1G expressed in human HEK293 cells assessed as inhibition of KCl-induced increase in calcium level at 10 uM after 60 mins by FDSS6000 assay
T1 sequence (O43497 whole entry): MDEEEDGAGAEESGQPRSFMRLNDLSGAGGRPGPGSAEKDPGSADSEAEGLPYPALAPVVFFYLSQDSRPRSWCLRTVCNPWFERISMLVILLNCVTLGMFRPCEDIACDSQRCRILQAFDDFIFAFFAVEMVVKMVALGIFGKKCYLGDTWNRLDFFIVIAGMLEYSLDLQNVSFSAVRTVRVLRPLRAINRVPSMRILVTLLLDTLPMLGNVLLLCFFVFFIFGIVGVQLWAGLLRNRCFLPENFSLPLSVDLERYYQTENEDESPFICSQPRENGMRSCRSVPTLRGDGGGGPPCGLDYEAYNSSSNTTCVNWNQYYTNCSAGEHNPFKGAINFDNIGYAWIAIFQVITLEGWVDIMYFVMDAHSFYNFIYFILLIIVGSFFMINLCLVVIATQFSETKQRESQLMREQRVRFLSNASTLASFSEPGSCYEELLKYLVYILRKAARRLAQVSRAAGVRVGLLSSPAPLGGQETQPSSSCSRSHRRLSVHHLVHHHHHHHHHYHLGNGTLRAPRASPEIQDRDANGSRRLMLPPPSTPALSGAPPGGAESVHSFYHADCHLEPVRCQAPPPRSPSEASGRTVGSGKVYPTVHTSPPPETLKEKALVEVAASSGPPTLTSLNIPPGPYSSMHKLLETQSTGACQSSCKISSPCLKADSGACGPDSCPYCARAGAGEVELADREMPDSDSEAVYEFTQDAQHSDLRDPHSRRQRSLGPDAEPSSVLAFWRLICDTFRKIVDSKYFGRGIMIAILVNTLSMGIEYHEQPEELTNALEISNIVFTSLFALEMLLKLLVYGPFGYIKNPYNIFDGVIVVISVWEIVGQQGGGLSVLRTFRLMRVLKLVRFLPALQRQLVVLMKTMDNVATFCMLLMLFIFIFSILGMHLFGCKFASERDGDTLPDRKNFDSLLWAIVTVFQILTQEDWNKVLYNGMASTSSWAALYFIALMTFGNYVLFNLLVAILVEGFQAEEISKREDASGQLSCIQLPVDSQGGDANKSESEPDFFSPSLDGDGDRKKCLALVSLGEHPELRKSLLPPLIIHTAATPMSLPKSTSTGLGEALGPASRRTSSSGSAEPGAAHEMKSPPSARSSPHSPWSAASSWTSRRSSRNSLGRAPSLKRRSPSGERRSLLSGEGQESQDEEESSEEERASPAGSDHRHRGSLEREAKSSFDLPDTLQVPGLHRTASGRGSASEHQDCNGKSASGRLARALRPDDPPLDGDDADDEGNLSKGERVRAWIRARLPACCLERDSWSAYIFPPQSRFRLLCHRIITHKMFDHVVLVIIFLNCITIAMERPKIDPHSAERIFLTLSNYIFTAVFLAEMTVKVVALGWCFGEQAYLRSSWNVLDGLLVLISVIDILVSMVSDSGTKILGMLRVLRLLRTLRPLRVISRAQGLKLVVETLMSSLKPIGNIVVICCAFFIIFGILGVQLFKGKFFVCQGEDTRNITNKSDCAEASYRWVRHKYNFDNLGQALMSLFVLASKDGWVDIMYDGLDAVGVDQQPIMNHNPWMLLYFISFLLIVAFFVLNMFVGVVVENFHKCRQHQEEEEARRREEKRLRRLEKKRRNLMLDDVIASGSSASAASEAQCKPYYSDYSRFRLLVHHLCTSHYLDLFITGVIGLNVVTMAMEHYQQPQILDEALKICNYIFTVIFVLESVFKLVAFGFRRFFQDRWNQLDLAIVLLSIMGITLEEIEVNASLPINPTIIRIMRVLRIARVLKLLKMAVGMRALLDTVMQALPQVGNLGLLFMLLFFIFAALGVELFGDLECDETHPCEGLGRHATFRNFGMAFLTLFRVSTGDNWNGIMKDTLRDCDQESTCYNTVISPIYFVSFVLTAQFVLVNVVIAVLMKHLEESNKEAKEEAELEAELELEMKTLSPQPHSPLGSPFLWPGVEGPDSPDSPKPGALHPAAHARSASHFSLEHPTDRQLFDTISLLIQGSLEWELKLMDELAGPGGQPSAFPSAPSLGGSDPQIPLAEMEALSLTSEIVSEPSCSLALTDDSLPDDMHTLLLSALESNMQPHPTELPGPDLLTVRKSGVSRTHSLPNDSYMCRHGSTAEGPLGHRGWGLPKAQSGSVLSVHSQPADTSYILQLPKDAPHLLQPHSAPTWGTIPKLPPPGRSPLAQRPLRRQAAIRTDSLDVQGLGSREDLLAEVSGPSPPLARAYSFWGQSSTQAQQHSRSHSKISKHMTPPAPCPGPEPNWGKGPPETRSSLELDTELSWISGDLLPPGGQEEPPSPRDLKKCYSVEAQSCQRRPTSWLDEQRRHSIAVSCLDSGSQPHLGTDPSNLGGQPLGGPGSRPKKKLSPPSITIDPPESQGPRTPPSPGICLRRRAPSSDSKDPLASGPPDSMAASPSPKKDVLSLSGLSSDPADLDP

[2] = molecular target: T1, Voltage-dependent T-type calcium channel subunit alpha-1G; assay: Inhibition of T-type calcium channel alpha1G expressed in human HEK293 cells assessed as inhibition of peak currents by whole-cell patch-clamp method; type: cell-based
Procedure, shortened: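 Whole-cell recording of α1G T-type Ca²⁺ currents, evoked every 15 s by a 50 ms depolarizing step from −100 mV to −30 mV. Peak-current inhibition was measured across compound concentrations. IC50 was obtained by fitting raw data to dose–response curves.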

[3] = molecular target: Voltage-gated inwardly rectifying potassium channel KCNH2 (Homo sapiens, UniProt Q12809); assay: Inhibition of human ERG
[4] = molecular target: Voltage-dependent N-type calcium channel subunit alpha-1B (Homo sapiens, UniProt Q00975); assay: Inhibition of N-type calcium channel Alpha-1B
Chain of Voltage-dependent N-type calcium channel subunit alpha-1B (Q00975 whole entry): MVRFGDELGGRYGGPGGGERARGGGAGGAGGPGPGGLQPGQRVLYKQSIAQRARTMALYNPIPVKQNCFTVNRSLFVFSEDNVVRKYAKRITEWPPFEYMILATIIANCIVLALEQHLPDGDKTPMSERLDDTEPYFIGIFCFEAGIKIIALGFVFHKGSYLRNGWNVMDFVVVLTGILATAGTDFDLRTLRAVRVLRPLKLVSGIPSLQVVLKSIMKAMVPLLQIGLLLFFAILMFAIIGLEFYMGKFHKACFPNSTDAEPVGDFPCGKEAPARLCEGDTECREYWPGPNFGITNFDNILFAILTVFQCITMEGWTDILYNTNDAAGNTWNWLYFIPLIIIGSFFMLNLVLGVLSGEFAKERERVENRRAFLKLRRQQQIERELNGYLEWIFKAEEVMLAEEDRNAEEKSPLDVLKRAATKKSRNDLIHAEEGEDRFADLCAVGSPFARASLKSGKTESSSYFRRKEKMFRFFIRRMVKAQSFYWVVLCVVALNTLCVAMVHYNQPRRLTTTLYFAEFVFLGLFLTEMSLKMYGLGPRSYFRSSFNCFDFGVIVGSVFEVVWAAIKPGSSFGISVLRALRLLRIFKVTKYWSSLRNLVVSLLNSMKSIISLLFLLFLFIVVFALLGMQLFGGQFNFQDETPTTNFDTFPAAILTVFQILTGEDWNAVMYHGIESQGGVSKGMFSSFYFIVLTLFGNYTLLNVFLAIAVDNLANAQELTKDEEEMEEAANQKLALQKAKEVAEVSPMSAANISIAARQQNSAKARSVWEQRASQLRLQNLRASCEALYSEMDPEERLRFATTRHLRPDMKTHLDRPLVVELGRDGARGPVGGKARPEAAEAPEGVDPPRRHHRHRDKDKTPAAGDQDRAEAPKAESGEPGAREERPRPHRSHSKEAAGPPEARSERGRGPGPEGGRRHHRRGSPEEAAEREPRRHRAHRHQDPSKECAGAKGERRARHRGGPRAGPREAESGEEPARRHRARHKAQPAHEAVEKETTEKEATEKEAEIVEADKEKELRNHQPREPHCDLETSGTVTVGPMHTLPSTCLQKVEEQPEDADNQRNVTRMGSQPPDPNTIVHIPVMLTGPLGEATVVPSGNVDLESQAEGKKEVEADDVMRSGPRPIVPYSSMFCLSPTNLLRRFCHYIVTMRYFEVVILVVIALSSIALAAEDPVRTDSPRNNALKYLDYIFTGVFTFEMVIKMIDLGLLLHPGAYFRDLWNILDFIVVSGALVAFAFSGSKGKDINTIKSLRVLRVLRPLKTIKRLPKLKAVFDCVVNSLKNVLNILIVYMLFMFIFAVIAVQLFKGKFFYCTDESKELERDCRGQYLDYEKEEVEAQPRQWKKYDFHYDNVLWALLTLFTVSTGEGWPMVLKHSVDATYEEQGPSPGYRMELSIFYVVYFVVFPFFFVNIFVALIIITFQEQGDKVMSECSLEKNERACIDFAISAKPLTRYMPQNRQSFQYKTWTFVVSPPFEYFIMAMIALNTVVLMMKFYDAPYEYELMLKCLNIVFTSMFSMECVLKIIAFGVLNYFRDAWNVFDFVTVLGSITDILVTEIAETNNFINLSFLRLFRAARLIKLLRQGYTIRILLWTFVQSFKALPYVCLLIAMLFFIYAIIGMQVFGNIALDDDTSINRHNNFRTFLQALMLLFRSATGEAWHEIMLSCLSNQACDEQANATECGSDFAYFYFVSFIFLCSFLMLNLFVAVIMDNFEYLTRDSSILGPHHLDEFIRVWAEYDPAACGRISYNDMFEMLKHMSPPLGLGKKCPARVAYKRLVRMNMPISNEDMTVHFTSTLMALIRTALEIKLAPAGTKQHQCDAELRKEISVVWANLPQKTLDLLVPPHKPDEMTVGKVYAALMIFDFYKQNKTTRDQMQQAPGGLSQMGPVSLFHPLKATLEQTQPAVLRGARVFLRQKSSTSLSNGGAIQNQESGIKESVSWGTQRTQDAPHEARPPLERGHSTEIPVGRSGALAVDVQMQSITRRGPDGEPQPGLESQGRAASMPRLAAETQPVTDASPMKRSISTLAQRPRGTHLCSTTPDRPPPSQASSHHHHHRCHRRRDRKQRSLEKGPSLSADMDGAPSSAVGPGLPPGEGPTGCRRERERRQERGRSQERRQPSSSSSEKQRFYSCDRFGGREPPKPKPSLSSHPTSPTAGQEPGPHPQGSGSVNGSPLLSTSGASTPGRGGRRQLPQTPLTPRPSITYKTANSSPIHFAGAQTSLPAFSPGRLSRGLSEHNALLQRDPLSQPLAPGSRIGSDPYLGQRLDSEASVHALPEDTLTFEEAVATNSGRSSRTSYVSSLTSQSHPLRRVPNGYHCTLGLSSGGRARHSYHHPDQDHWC

[5] = Half life in iv dosed rat; type: ADME, organism-based; settings: in vivo
Procedure, shortened: (§1)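 Rat plasma pharmacokinetics after intravenous (n = 4) or oral (n = 3) dosing. Brain-to-plasma ratio, Cmax, Tmax, half-life, Vdss and oral bioavailability were derived per route. Values are given as mean with standard deviation.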

[6] = Volume of distribution at steady state in iv dosed rat; type: ADME, organism-based; settings: in vivo, read-out: Vdss
Procedure, shortened: as §1

[7] = Ratio of drug level in brain to plasma in iv dosed rat; type: ADME, organism-based; settings: read-out: BPR
Procedure, shortened: as §1

[8] = Half life in po dosed rat; type: ADME, organism-based; settings: in vivo
Procedure, shortened: as §1

[9] = Cmax in po dosed rat; type: ADME, organism-based; parameters: route oral; settings: in vivo
Procedure, shortened: as §1

[10] = Tmax in po dosed rat; type: ADME, organism-based; settings: in vivo
Procedure, shortened: as §1

[11] = Ratio of drug level in brain to plasma in po dosed rat; type: ADME, organism-based; settings: read-out: BPR
Procedure, shortened: as §1

[12] = Oral bioavailability in rat; type: ADME, organism-based; settings: in vivo
Procedure, shortened: as §1

SMILES | inhibition [1] | further results
Cc1ccc(NCC(=O)N2CCCN(Cc3nc4ccccc4[nH]3)CC2)cc1 | 16.4% | –
CCc1cccc(CC)c1NCC(=O)N1CCCN(Cc2nc3ccccc3[nH]2)CC1 | 62.4% | IC50 [2]: 4 µM
Cc1cccc(NCC(=O)N2CCCN(Cc3nc4ccccc4[nH]3)CC2)c1 | 8.48% | –
COc1ccccc1NCC(=O)N1CCCN(Cc2nc3ccccc3[nH]2)CC1 | 8.29% | –
O=C(CNc1cccc(F)c1)N1CCCN(Cc2nc3ccccc3[nH]2)CC1 | 7.52% | –
O=C(CNc1ccc(F)cc1)N1CCCN(Cc2nc3ccccc3[nH]2)CC1 | 12.8% | –
O=C(CNc1ccccc1C(F)(F)F)N1CCCN(Cc2nc3ccccc3[nH]2)CC1 | 66% | IC50 [2]: 3.17 µM; IC50 [3]: 1.32 µM
COCC(=O)O[C@]1(CCN(C)CCCc2nc3ccccc3[nH]2)CCc2cc(F)ccc2[C@@H]1C(C)C [MIBEFRADIL] | – | IC50 [4]: 1.34 µM
CCc1cccc(CC)c1NC(=O)CN1CCCN(Cc2nc3ccccc3[nH]2)CC1 | 57.4% | IC50 [2]: 2.08 µM
O=C(CN1CCCN(Cc2nc3ccccc3[nH]2)CC1)Nc1ccccc1C(F)(F)F | 41.7% | –
O=C(CN1CCCN(Cc2nc3ccccc3[nH]2)CC1)Nc1ccccc1Cl | 56.8% | IC50 [2]: 1.47 µM
O=C(CNc1ccc(Cl)cc1)N1CCCN(Cc2nc3ccccc3[nH]2)CC1 | 36.9% | –
Cc1cccc(C)c1NCC(=O)N1CCCN(Cc2nc3ccccc3[nH]2)CC1 | 29.5% | –
COc1cccc(NCC(=O)N2CCCN(Cc3nc4ccccc4[nH]3)CC2)c1 | 1.54% | –
O=C(CN1CCCN(Cc2nc3ccccc3[nH]2)CC1)Nc1ccccc1F | 32.4% | –
Cc1ccccc1NCC(=O)N1CCCN(Cc2nc3ccccc3[nH]2)CC1 | 7.04% | –
O=C(CNc1ccc(C(F)(F)F)cc1)N1CCCN(Cc2nc3ccccc3[nH]2)CC1 | 28.2% | –
COc1ccc(NCC(=O)N2CCCN(Cc3nc4ccccc4[nH]3)CC2)cc1 | 0.92% | –
O=C(CNc1cccc(C(F)(F)F)c1)N1CCCN(Cc2nc3ccccc3[nH]2)CC1 | 27.3% | –
O=C(CN1CCCN(Cc2nc3ccccc3[nH]2)CC1)Nc1ccc(C(F)(F)F)cc1 | 60.7% | IC50 [2]: 1.23 µM; IC50 [3]: 4.97 µM; IC50 [4]: 28.7 µM; half-life [5]: 5.67 h; Vd [6]: 2.33 L/kg; Kp [7]: 0.438; half-life [8]: 4.34 h; Cmax [9]: 2280 ng/mL; Tmax [10]: 2 h; Kp [11]: 0.105; bioavailability [12]: 43.4%
Cc1ccc(NCC(=O)N2CCCN(Cc3nc4ccccc4[nH]3)CC2)c(C)c1 | 21.1% | –
O=C(CNc1cccc(Cl)c1)N1CCCN(Cc2nc3ccccc3[nH]2)CC1 | 40.9% | –
O=C(CNc1ccccc1Cl)N1CCCN(Cc2nc3ccccc3[nH]2)CC1 | 32.2% | –
O=C(CNc1ccccc1F)N1CCCN(Cc2nc3ccccc3[nH]2)CC1 | 22.3% | –

More lines, main results first:

inhibition [1] | SMILES | further results
32.4% | COc1ccc(NC(=O)CN2CCCN(Cc3nc4ccccc4[nH]3)CC2)cc1 | –
46.1% | COc1cccc(NC(=O)CN2CCCN(Cc3nc4ccccc4[nH]3)CC2)c1 | –
59.1% | COc1ccccc1NC(=O)CN1CCCN(Cc2nc3ccccc3[nH]2)CC1 | IC50 [2]: 12.6 µM
44.8% | Cc1ccc(NC(=O)CN2CCCN(Cc3nc4ccccc4[nH]3)CC2)cc1 | –
47.6% | Cc1ccc(NC(=O)CN2CCCN(Cc3nc4ccccc4[nH]3)CC2)c(C)c1 | –
51.8% | Cc1ccccc1NC(=O)CN1CCCN(Cc2nc3ccccc3[nH]2)CC1 | –
16.5% | Cc1ccc(NCC(=O)N2CCCN(Cc3nc4ccccc4[nH]3)CC2)cc1C | –
56.2% | Cc1ccc(NC(=O)CN2CCCN(Cc3nc4ccccc4[nH]3)CC2)cc1C | IC50 [2]: 2.39 µM
46.6% | O=C(CN1CCCN(Cc2nc3ccccc3[nH]2)CC1)Nc1ccc(F)cc1 | –
54.8% | Cc1cccc(NC(=O)CN2CCCN(Cc3nc4ccccc4[nH]3)CC2)c1 | –
41.7% | O=C(CN1CCCN(Cc2nc3ccccc3[nH]2)CC1)Nc1cccc(Cl)c1 | –
60.1% | O=C(CN1CCCN(Cc2nc3ccccc3[nH]2)CC1)Nc1cccc(C(F)(F)F)c1 | –
46.4% | O=C(CN1CCCN(Cc2nc3ccccc3[nH]2)CC1)Nc1cccc(F)c1 | –
39.8% | Cc1cccc(C)c1NC(=O)CN1CCCN(Cc2nc3ccccc3[nH]2)CC1 | –
51.3% | O=C(CN1CCCN(Cc2nc3ccccc3[nH]2)CC1)Nc1ccc(Cl)cc1 | –
